Here are results for two compounds from article PMC4837022 (Nature chemical biology, 2016).

Type in all cases: cell-based, murine
For one assay, the system named is CD4+ T-cell blasts. Description: IL-2-driven T-cell proliferation. The following applies: Mus musculus, read-out: EC90 for blocking T-cell proliferation.
Assay [1] has as its system pSTAT5 in CD4+ T-cell blasts. Description: pSTAT5 time course after IL-2 stimulation. The following applies: tofacitinib 50 nM. The essentials: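 Rested mouse CD4+ T-cell blasts received 15 nM test compound or a reference JAK inhibitor (50 nM), 2 h before or 90 min after rhIL-2 (50 u/mL). pSTAT5 and pS6 (Ser240/244) were read by phosphoflow at the indicated times from 15 min onward: 2% PFA fixation, 90% methanol permeabilisation, barcoding. MFI was normalised to the 15-min DMSO maximum and given as mean ± SEM of 4–10 independent experiments.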

The test system of assay [2] is CD4+ T-cell blasts (S-phase entry). Description: S-phase entry by EdU labeling, delayed inhibitor addition. The following applies: GDC-0941 1.5 µM added 12 hours after IL-2 stimulation.

Consider `C[C@@H]1CCN(C(=O)CC#N)C[C@@H]1N(C)c1ncnc2[nH]ccc12` [tofacitinib], for which, in the assay on CD4+ T-cell blasts, the EC90 is 50 nM. Also, the “reduction of pSTAT5 levels during the second wave” value in assay [1] is greater than 50%. For the compound `CS(=O)(=O)N1CCN(Cc2cc3nc(-c4cccc5[nH]ncc45)nc(N4CCOCC4)c3s2)CC1` [GDC0941], the S-phase entry result in assay [2] was “prevented the majority of cells from entering S-phase”.
